Active and inactive are the calls of the source.
Assays:
Type in all cases: functional, organism-based
[1] = test system: Candida parapsilosis; experiment: Antifungal activity against Candida parapsilosis ATCC 22019 at 198.1 uM after 48 hrs by CLSI method
In short: (§1)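 Yeast suspensions made from 3-5 colonies off 24-72 h SD agar plates in saline. They were diluted by OD630 standard curve in RPMI 1640 (0.2% dextrose, 0.03% glutamine, 0.165 M MOPS, pH 7.0) to 1.5 × 10³ CFU/ml. Twofold dilutions (11 concentrations, 20% DMSO-saline) run in duplicate. OD530 read before and after 35°C, 48 h. Line values are top test concentrations; no-growth endpoints give MIC/MFC.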

[2] = test system: Candida albicans; experiment: Antifungal activity against Candida albicans ATCC 32354 at 198.1 uM after 48 hrs by CLSI method
In short: (§2)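 Candida inocula came from 24–72-h SD agar colonies suspended in saline. They were diluted by OD630 standard curve into RPMI 1640 (0.2% dextrose, 0.03% glutamine, 0.165 M MOPS, pH 7.0) to 1.5 × 10³ CFU/ml. Compounds were run as 11 twofold dilutions in 20% DMSO-saline, in duplicate, at 35°C for 48 h, with OD530 read before and after. Percent growth at the top concentration, IC50, MIC, and MFC (SD agar plating) were derived.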

[3] = test system: Candida albicans; experiment: Antifungal activity against Fluconazole resistant Candida albicans isolate 1 at 198.1 uM after 48 hrs by CLSI method
In short: (§3)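 Candida in CLSI broth microdilution. Saline colony suspension set to 1.5 × 10³ CFU/ml (final) in MOPS-buffered RPMI 1640, pH 7.0. Test agent given as twofold serial dilutions in 20% DMSO-saline, duplicate wells. 35°C for 48 h. Growth read as OD530 before and after incubation. Percent inhibition scored at the highest test concentration.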

[4] = test system: Candida parapsilosis; experiment: Antifungal activity against Candida parapsilosis ATCC 22019 at 168.9 uM after 48 hrs by CLSI method; in short: as §1
[5] = test system: Candida tropicalis; experiment: Antifungal activity against Candida tropicalis ATCC 750 at 168.9 uM after 48 hrs by CLSI method; in short: as §1
[6] = test system: Candida albicans; experiment: Antifungal activity against Fluconazole resistant Candida albicans isolate 1 at 168.9 uM after 48 hrs by CLSI method; in short: as §3
[7] = test system: Aspergillus flavus; experiment: Antifungal activity against Aspergillus flavus ATCC 204304 at 168.9 uM after 48 hrs by CLSI method
[8] = test system: Trichophyton rubrum; experiment: Antifungal activity against Trichophyton rubrum ATCC 10218 at 168.9 uM after 5 days by CLSI method
[9] = test system: Nakaseomyces glabratus; experiment: Antifungal activity against Candida glabrata ATCC 90030 at 168.9 uM after 48 hrs by CLSI method; in short: as §2
[10] = test system: Candida albicans; experiment: Antifungal activity against Candida albicans ATCC 60193 at 168.9 uM after 48 hrs by CLSI method; in short: as §2
[11] = test system: Aspergillus niger; experiment: Antifungal activity against Aspergillus niger ATCC 16404 at 168.9 uM after 48 hrs by CLSI method
[12] = test system: Trichophyton rubrum; experiment: Antifungal activity against Trichophyton rubrum ATCC MYA-4438 at 168.9 uM after 5 days by CLSI method
[13] = test system: Candida parapsilosis; experiment: Antifungal activity against Candida parapsilosis ATCC 22019 at 187.7 uM after 48 hrs by CLSI method; in short: as §1
[14] = test system: Nakaseomyces glabratus; experiment: Antifungal activity against Candida glabrata ATCC 90030 at 187.7 uM after 48 hrs by CLSI method; in short: as §2
[15] = test system: Candida albicans; experiment: Antifungal activity against Fluconazole resistant Candida albicans isolate 1 at 187.7 uM after 48 hrs by CLSI method; in short: as §3
[16] = test system: Candida albicans; experiment: Antifungal activity against Candida albicans ATCC 90028 at 187.7 uM after 48 hrs by CLSI method; in short: as §2
[17] = test system: Candida albicans; experiment: Antifungal activity against Candida albicans ATCC 200955 at 187.7 uM after 48 hrs by CLSI method; in short: as §2
[18] = test system: Aspergillus flavus; experiment: Antifungal activity against Aspergillus flavus ATCC 204304 at 187.7 uM after 48 hrs by CLSI method
[19] = test system: Candida albicans; experiment: Antifungal activity against Candida albicans ATCC 200955 at 169.8 uM after 48 hrs by CLSI method; in short: as §2
[20] = test system: Candida albicans; experiment: Antifungal activity against Candida albicans ATCC 60193 at 169.8 uM after 48 hrs by CLSI method; in short: as §2
[21] = test system: Candida albicans; experiment: Antifungal activity against Fluconazole resistant Candida albicans isolate 17 at 169.8 uM after 48 hrs by CLSI method; in short: as §3
[22] = test system: Trichophyton rubrum; experiment: Antifungal activity against Trichophyton rubrum ATCC MYA-4438 at 169.8 uM after 5 days by CLSI method
[23] = test system: Candida albicans; experiment: Antifungal activity against Candida albicans ATCC 32354 at 169.8 uM after 48 hrs by CLSI method; in short: as §2
[24] = test system: Aspergillus niger; experiment: Antifungal activity against Aspergillus niger ATCC 16404 at 169.8 uM after 48 hrs by CLSI method
[25] = test system: Candida albicans; experiment: Antifungal activity against Candida albicans ATCC 90028 at 169.8 uM after 48 hrs by CLSI method; in short: as §2
[26] = test system: Cryptococcus neoformans; experiment: Antifungal activity against Cryptococcus neoformans ATCC 66031 at 169.8 uM after 72 hrs by CLSI method
In short: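 SD broth replaced RPMI because growth in RPMI was poor; other CLSI conditions were kept. Inoculum was 1.5 × 10³ CFU/ml from colonies on SD agar, checked by plating. Twofold serial dilutions (11 concentrations) in 20% DMSO-saline were tested in duplicate. OD530 was read before and after incubation at 35°C for 72 h. Percent growth gave IC50; the MIC is the lowest concentration with no detectable growth.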

[27] = test system: Candida albicans; experiment: Antifungal activity against Fluconazole resistant Candida albicans isolate 1 at 169.8 uM after 48 hrs by CLSI method; in short: as §3
[28] = test system: Trichophyton rubrum; experiment: Antifungal activity against Trichophyton rubrum ATCC 10218 at 9.4 uM after 5 days by CLSI method
In short: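 Trichophyton growth scraped from 1–6-week potato dextrose slants and filtered through Miracloth. Inoculum 2.7 × 10⁴ CFU/ml (final) in 5% Alamar blue-RPMI 1640 buffered with MOPS, pH 7.0. Duplicate twofold dilutions from 20% DMSO-saline. Incubated 35°C for 5 days. Fluorescence read at 544 nm excitation, 590 nm emission. Inhibition assessed at the highest test concentration.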

[29] = test system: Candida albicans; experiment: Antifungal activity against Fluconazole resistant Candida albicans isolate 17 at 9.4 uM after 48 hrs by CLSI method; in short: as §3
[30] = test system: Aspergillus niger; experiment: Antifungal activity against Aspergillus niger ATCC 16404 at 9.4 uM after 48 hrs by CLSI method
In short: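 Aspergillus growth on 1–6-week potato dextrose slants scraped and Miracloth-filtered. Inoculum sized by OD630 curve to 2.7 × 10⁴ CFU/ml (final) in 5% Alamar blue-RPMI 1640 (MOPS, pH 7.0). Duplicate twofold dilutions from 20% DMSO-saline. 35°C for 48 h. Fluorescence 544/590 nm read before and after. Percent inhibition taken at the highest test concentration.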

[31] = test system: Candida tropicalis; experiment: Antifungal activity against Candida tropicalis ATCC 750 at 9.4 uM after 48 hrs by CLSI method; in short: as §3
[32] = test system: Candida albicans; experiment: Antifungal activity against Candida albicans ATCC 90028 at 9.4 uM after 48 hrs by CLSI method; in short: as §3

Measured: Activity

CCCCCCCCCC#CCCCCC(=O)O
inactive: [1] | [2] | [3]

CCCCCC#CCC#CCC#CCC#CCCCC(=O)O
inactive: [4] | [5] | [6] | [7] | [8] | [9] | [10] | [11] | [12]

CCCCCCCCCCC#CCCCCC(=O)O
inactive: [13] | [14] | [15] | [16] | [17] | [18]

CCCCCCCCCCCCC#CCCCCC(=O)O [6-NONADECYNOIC ACID]
inactive: [19] | [20] | [21] | [22] | [23] | [24] | [25] | [26] | [27]

CC(=O)N1CCN(c2ccc(OCC3COC(Cn4ccnc4)(c4ccc(Cl)cc4Cl)O3)cc2)CC1 (configuration not stated) [KETOCONAZOLE]
inactive: [28] | [29] | [30] | [31] | [32]

Source: ChEMBL document CHEMBL1275449, “Potent in vitro antifungal activities of naturally occurring acetylenic acids” (Antimicrob Agents Chemother, 2008)
